From PubChem BioAssay
Rows were chosen to be rich in hits. Some 4.9% of all compounds tested hit in one or more screens of this group.
STAT3 blocker – STAT3 signaling inhibition; U3A cells, IL-6 STAT3-luciferase reporter, luminescence; host cell line lacks STAT1; inhibition, % at 5.5 µM; 190,000 tested, 0.89% active; AID 862;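 active = inhibition above the mean inhibition across all screened compounds plus 3 SD, cut at about 44% in these data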;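 note: 0% = DMSO only wells and 100% = 100 µM nifuroxazide control wells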
STAT1 inh – STAT1 signaling inhibition. NIH 3T3 STAT1-luciferase reporter, IFN-gamma, luminescence. inhibition, % at 5.5 µM. 200,000 tested, 0.35% active. AID 920;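 active = inhibition above a set limit, the mean inhibition across all tested compounds plus 3 SD, cut at about 34% in these data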;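 note: 0% = IFN-gamma with DMSO and 100% = IFN-gamma with 300 µM nifuroxazide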
APP 5'UTR act – APP 5'UTR luciferase reporter activation. SH-SY5Y APP 5'UTR luciferase reporter, luminescence; zero percent = DMSO vehicle wells. activation, % at 2 µM. AID 1276. 190,000 tested, 1% active;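 active = activation above a set limit, based on mean plus 3 SD of controls, cut at about 140% in these data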
STAT3 activator – STAT3 signaling activation. U3A cells, IL-6 STAT3-luciferase reporter, luminescence; 100% = signal with IL-6 EC80 alone. activation (% of control), % at 5.6 µM. 190,000 tested, 0.91% active;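 active = activation above the screen-wide mean of compound activation plus 3 SD, cut at about 130% in these data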;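 note: 0% = background luminescence of wells with medium and substrate only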
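Detection: reporter luminescence signal / Assay system: STAT1-lacking human U3A cells, STAT3 luciferase reporter / Incubation: compound pre-incubation 1 h before IL-6, then 6 h stimulation at 37 °C / Control set: IL-6-only high control / Read-out: % activation relative to IL-6 control / Probe or stimulus: Interleukin-6, 33 ng/mL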
NF-kB neuron act – NF-kB expression increase, human neuronal cells | NF-kB reporter expression; hits give high values | fold change at 12.5 µM | 190,000 tested, 1.6% active | AID 1239; in the data active = fold change above about 3.3
STAT1 activator – STAT1 signaling activation; NIH 3T3 STAT1-luciferase reporter, IFN-gamma, luminescence; 100% = IFN-gamma alone, no compound; activation (% of control), % at 5.5 µM; 200,000 tested, 2.6% active;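 active = activation above the screen-wide mean activation plus 3 SD, cut at about 130% in these data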;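 note: raw ratio to IFN-gamma control signal so 100% means no change and 0% no light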
Starred values were filed as active, the others as inactive; . = not tested or not shown.

SMILES	STAT3 blocker	STAT1 inh	APP 5'UTR act	STAT3 activator	NF-kB neuron act	STAT1 activator
O=C(Nc1cccc(-c2nnc(-c3ccccc3)o2)c1)C1CCCCC1	26.5	-35.8	20.2	79.5	1.42	141.3*
Cc1oc(CSCC2CCCO2)cc1C(=O)O (configuration not stated)	-0.5	-52.3	13.4	102.8	1.13	148.2*
CCNc1nc(OC)nc(N2CCC(Cc3ccccc3)CC2)n1	0.3	5.7	6.7	99.0	1.11	94.9
CCOC(=O)c1cnc(Nc2nc3ccccc3o2)nc1C	96.3*	45.0*	104.4	20.6	3.47*	58.7
COc1c(OC(C)=O)ccc(/C=C/c2ccc3ccccc3n2)c1[N+](=O)[O-]	-0.4	1.1	136.4*	105.1	1.06	99.0
CCCn1nnc(NC(=O)c2ccccc2Cl)n1	0.2	-10.6	11.8	103.3	1.73	109.7
Fc1ccc(OCc2nc(-c3ccc(Br)o3)no2)c(F)c1	-3.6	-5.3	1.4	106.9	1.65	104.8
Cc1ccc(C(=O)c2ccccc2C(=O)OCC(=O)NC(C)(C)C)cc1	3.1	8.9	-6.7	104.2	1.01	90.6
COc1ccc(-c2nnc(SCC(=O)c3cc(C)n(Cc4cccs4)c3C)o2)cc1	-0.8	1.7	4.7	103.7	1.77	98.4
Cc1ccc(S(=O)(=O)n2c3ccc(Cl)cc3c3nc(C)sc32)cc1	10.0	14.9	4.8	94.3	0.97	86.5
C/C(=N\NC(=O)c1nn(C)cc1Br)c1cccc(NC(=O)c2ccncc2)c1	0.5	-46.5	33.0	99.8	1.15	141.4*
O=C(NCc1ccccn1)Nc1cccc(NC(=O)NCc2ccccn2)c1	-5.9	-10.3	12.3	108.7	1.6	107.8
CCOC(=O)c1cnc(SCC(C)C)nc1N	-8.5	-40.7	145.8*	109.7	4.67*	136.7*
COCCn1c(C)cc(C(=O)CSc2nc3ccccc3c(=O)[nH]2)c1C	-1.1	-45.6	23.0	106.3	1.66	141.7*
CCC(=O)Oc1ccc2oc(=O)cc(C)c2c1	-8.5	-0.2	-4.8	109.6	1.3	100.2
O=C(Nc1nccs1)c1ccc(-c2cccc([N+](=O)[O-])c2)o1	15.4	-50.0	59.4	91.9	1.43	143.2*
CCn1c(COc2ccc(=O)n(-c3ccccc3)n2)n[nH]c1=S	2.3	-2.4	-13.0	101.4	1.15	101.8
COC(=O)c1cc(-c2cccs2)[nH]n1	14.6	-5.2	11.8	89.8	1.52	104.2
CCOc1ccc2nc(SCc3ccccc3C#N)sc2c1	6.2	-38.0	115.6	104.5	2.87	134.2*
COc1ccc(NC(=S)Nc2ccc(N)c([N+](=O)[O-])c2)cc1	-18.3	-14.9	-31.7	121.5	3.32*	113.7
CCn1nc2cc(C(=O)NCCc3cccs3)ccc2c1OC	3.7	-36.7	130.7	103.0	3.97*	133.1*
O=C(CSc1cccc[n+]1[O-])CSc1cccc[n+]1[O-]	10.3	5.2	-0.9	95.3	4.86*	92.6
CCOC1=NN(c2ccccc2)C(=O)/C1=C\N(C)C	10.7	-1.9	11.5	94.0	1.25	100.7
CC(C)(C)c1ccc(/C=C/C(=O)NC2=NCCS2)cc1	27.7	2.8	183.8*	79.4	1.93	97.5
O=C1SC(SCc2ccccc2Cl)=N/C1=C\c1ccc(C(=O)O)cc1	4.5	-0.2	9.4	96.2	1.09	100.3
SMILES	STAT3 blocker	STAT1 inh	APP 5'UTR act	STAT3 activator	NF-kB neuron act	STAT1 activator
C[C@@H]1CN(C2CCN(Cc3nc(CC4CC4)no3)CC2)C[C@H](C)O1	4.7	13.2	20.1	97.4	1.13	86.7
COc1ccc(NC(=O)C(OC)c2ccccc2)cc1Cl (configuration not stated)	7.0	-2.7	5.1	96.3	1.13	102.4
CC(C)(C)C1CCc2c(sc(NC(=O)CSc3ncn[nH]3)c2C#N)C1 (configuration not stated)	-1.8	-7.4	-13.9	104.2	1.02	110.8
O=C(c1ccc(-c2ccc(Cl)cc2)o1)N1CCN(c2ccc([N+](=O)[O-])cc2Cl)CC1	17.7	7.4	-6.2	91.1	0.68	93.2
Cc1cc(N)n2nc(-c3ccccc3)cc2n1	28.5	-52.0	118.2	78.4	5.38*	145.9*
Cc1ccc(NC(=S)NNC(=O)c2nn(C)c(C)c2Cl)cc1	11.1	-34.6	112.0	99.2	2.85	131.1*
N/C(=N\OC(=O)c1cccc2ccccc12)c1cccc([N+](=O)[O-])c1	23.8	-7.0	17.6	88.9	1.36	106.3
CN(C)c1ccc(/C=C2/SC(=O)N(CCN=C3NS(=O)(=O)c4ccccc43)C2=O)cc1	-17.2	-36.5	35.2	110.2	1.36	133.2*
CCOC(=O)c1c(C)[nH]c(C(=O)COC(=O)CNC(=O)c2ccccc2Cl)c1C	-14.6	-35.6	37.2	110.9	2.53	132.5*
N/C(=N\OC(=O)c1ccc(Cl)c(Cl)c1)c1cccnc1	4.7	-19.6	1.3	96.3	3.97*	118.1
Cc1ccc(CN2CCc3[nH]c(=O)[nH]c(=O)c3C2)cc1	5.1	-13.2	11.9	102.2	1.26	112.0
CSc1ccc(C(=O)/C=C/c2ccc(N)cc2)cc1	5.5	-15.1	116.8	97.6	10*	113.5
CCc1cccc(NC(=O)Nc2cccs2)c1	1.1	-36.0	42.8	103.4	1.7	132.7*
O=c1c2c3c(sc2nc2n1CCCCC2)CCC3	-12.1	-5.8	8.4	115.7	1.56	105.3
C/C(=C\C(=O)c1ccccc1)Nc1ccc(O)cc1	6.5	-44.1	3.0	95.5	4.46*	139.7*
CCc1ccccc1NC(=O)Cn1nc(C(F)(F)F)cc1C1CC1	-1.8	7.4	7.6	105.9	1.73	93.2
Nc1ccc2c(c1)OC1(CCCCC1)O2	-32.1	-5.8	22.0	134.7*	0.97	103.3
O=C(CCCCCN1C(=O)CCC1=O)Nc1ccc(Cl)c(C(F)(F)F)c1	13.8	3.5	6.7	92.0	0.67	96.8
O=C(CSc1ccccn1)Nc1ccc2ccccc2c1	6.4	-33.5	137.1*	95.3	3	132.1*
CC(=O)NS(=O)(=O)c1ccc(NC(=O)c2ccccn2)cc1	7.5	1.7	-9.0	100.8	1.19	98.6
O=C(COC(=O)/C=C/c1cccc([N+](=O)[O-])c1)NCC1CCCO1 (configuration not stated)	-3.5	-0.2	5.7	104.0	1.19	98.8
COc1ccc(CNc2nc3nc(C)cc(C)n3n2)cc1	-10.4	-8.6	17.9	111.3	1.25	107.8
Cc1cc(NC(=O)CN2CCN(c3ccccc3O)CC2)no1	0.1	-4.2	21.3	102.2	0.9	103.9
Cc1cc(C)cc(N=c2c([N+](=O)[O-])nn(-c3ccc4c(c3)OCCO4)n2O)c1	17.0	-4.4	-22.8	91.9	0.45	102.1
Cc1cccc(C(=O)N/N=C/c2ccccn2)c1	-9.3	-40.6	21.7	105.7	1.7	136.2*
